Screening results as filed in PubChem BioAssay.
PAFAH1B3 inh – PAFAH1B3 enzyme inhibitors, primary screen, biochemical, fluorescence polarization, human. Platelet-activating factor acetylhydrolase IB subunit alpha1 (Homo sapiens), Q15102. recombinant PAFAH1B3, FP-rhodamine probe. inhibition, % at 3.39 µM. hit rate 0.28% among 340,000. AID 492972, 2010;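 active = inhibition above the screen-wide average of all tested compounds plus 3 SD, cut at about 25% in these data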;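 also: 0% = enzyme with DMSO only and 100% = wells lacking PAFAH1B3 protein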
Target sequence (Q15102 whole entry, looked up): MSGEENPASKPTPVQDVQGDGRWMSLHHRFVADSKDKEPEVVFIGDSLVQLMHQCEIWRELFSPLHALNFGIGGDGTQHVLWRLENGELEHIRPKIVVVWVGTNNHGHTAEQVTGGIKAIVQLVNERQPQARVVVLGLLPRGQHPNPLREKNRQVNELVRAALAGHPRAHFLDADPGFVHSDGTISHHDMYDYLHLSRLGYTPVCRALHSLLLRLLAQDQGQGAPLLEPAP
PAFAH2 FP inh – PAFAH2 enzyme inhibitors, primary screen, biochemical, fluorescence polarization, human. Platelet-activating factor acetylhydrolase 2, cytoplasmic (Homo sapiens), Q99487. recombinant PAFAH2, FP-rhodamine activity probe. inhibition, % at 3.39 µM. hit rate 0.99% among 340,000. AID 492956, 2010;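 active = inhibition above the mean over all tested compounds plus 3 SD, cut at about 30% in these data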;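 also: inhibitors block probe labeling of enzyme so polarization drops; 0% = enzyme with DMSO and 100% = wells lacking PAFAH2 protein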
pPAFAH FP inh – pPAFAH enzyme inhibitors, primary screen, biochemical, fluorescence polarization, human; Platelet-activating factor acetylhydrolase (Homo sapiens), Q13093; recombinant pPAFAH, FP-rhodamine probe fluorescence polarization; inhibition, % at 3.39 µM; hit rate 1.5% among 330,000; AID 463082, 2010;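 active = inhibition above the mean inhibition across the screen plus 3 SD, cut at about 25% in these data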;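 also: inhibitors block binding of the rhodamine activity-based probe so polarization drops; 0% = enzyme with DMSO and 100% = wells lacking pPAFAH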
PAFAH1B2 inh – PAFAH1B2 enzyme inhibitors, primary screen, biochemical, fluorescence polarization, human; Platelet-activating factor acetylhydrolase IB subunit alpha2 (Homo sapiens), P68402; recombinant PAFAH1B2, FP-rhodamine activity probe; hit rate 1.2% among 340,000; inhibition, % at 3.39 µM;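 active = inhibition above the mean of all tested compounds plus 3 SD, cut at about 24% in these data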;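 also: 0% = enzyme with DMSO and 100% = wells lacking PAFAH1B2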
Target sequence (P68402 whole entry, looked up): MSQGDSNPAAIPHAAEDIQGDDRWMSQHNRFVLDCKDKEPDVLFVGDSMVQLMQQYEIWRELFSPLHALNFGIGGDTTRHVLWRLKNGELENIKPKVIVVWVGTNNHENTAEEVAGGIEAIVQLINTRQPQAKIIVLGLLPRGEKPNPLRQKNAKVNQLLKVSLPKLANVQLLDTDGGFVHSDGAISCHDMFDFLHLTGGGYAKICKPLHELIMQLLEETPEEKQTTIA
NR3A LBD binder – binders of NR3A ligand-binding domain, primary screen, biophysical, differential scanning fluorimetry, uHTS | Glutamate receptor ionotropic, NMDA 3A (GRIN3A) ligand-binding domain | NR3A LBD differential scanning fluorimetry, Tm shift; 0% = protein alone, 100% = glycine-bound protein | Tm shift relative to glycine control, % at 25 µM | AID 1259313, 2017 | hit rate 2.5% among 340,000;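 active = melting temperature shift of at least 10% of the positive control shift, at one fixed dose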
UCH37 DUB inh – inhibitors of human UCH37 deubiquitinase, primary screen, biochemical, Ub-AMC cleavage, fluorescence. inhibition, % (test concentration not listed). hit rate 0.33% among 330,000. Ubiquitin carboxyl-terminal hydrolase isozyme L5 (Homo sapiens), Q9Y5K5. purified proteasome/UCH37;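 active = mean inhibition over replicate wells above about 20%, limit read from the data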;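 also: 0% = compound-free wells with enzyme and 100% = wells lacking proteasome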
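Material: human UCH37 enzyme supplied as purified proteasome complex / Amount: 0.15 nM proteasome as dispensed / Buffer or medium: pH 7.4 Tris-HCl (50 mM) with ovalbumin, ATP-MgCl2, DTT / Times: preincubation 30 min, reaction 25 min, room temperature / Technique: AMC fluorescence from Ub-AMC cleavage, excitation 355 nm, emission 460 nm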
The depositor's hits bear a star. Most compounds without a hit are left out; they make up all but 4.8% or so of the library.

What do the screens show for `CCOc1ccc(C=NNC(=O)c2ccccc2NC(=O)c2ccc(OC)cc2)cc1`?
UCH37 DUB inh: -16

What do the screens show for `O=C(Nc1cccnc1)c1cc(-c2cc(Cl)ccc2O)n[nH]1`?
PAFAH1B3 inh: -5; PAFAH2 FP inh: -14; pPAFAH FP inh: -7; PAFAH1B2 inh: -3; NR3A LBD binder: 32*; UCH37 DUB inh: 3

Results for Cc1ccn2cc(-c3cnoc3C)nc2c1 ?
PAFAH1B3 inh: -1; PAFAH2 FP inh: 4; pPAFAH FP inh: -5; PAFAH1B2 inh: 1; NR3A LBD binder: 5; UCH37 DUB inh: -9

What do the screens show for `COc1ccccc1CNC(=O)COC(=O)C1CC1`?
PAFAH1B3 inh: 3; PAFAH2 FP inh: 24; pPAFAH FP inh: -1; PAFAH1B2 inh: -6; NR3A LBD binder: 2; UCH37 DUB inh: 2

How did Cc1[nH]c(=O)[nH]c(=O)c1C=NNC(=O)CCNC(=O)OC(C)(C)C do in these assays?
UCH37 DUB inh: 1

Results for Oc1ccc(/C=N/Nc2cccc3cccnc23)c(O)c1 ?
PAFAH1B3 inh: 18; PAFAH2 FP inh: 5; pPAFAH FP inh: 16; PAFAH1B2 inh: 7; NR3A LBD binder: 32*

Results for CC[C@@H]1CC=C[C@H]2[C@H]1C(=O)N(Cc1ccccc1)[C@H]2c1ccc(C(F)(F)F)cc1 ?
PAFAH1B3 inh: 2; PAFAH2 FP inh: -5; pPAFAH FP inh: 0; PAFAH1B2 inh: -1; NR3A LBD binder: 12*; UCH37 DUB inh: 1

Results for COC(=O)c1cccc(NC(=O)Nc2ccc(Cl)cc2)c1 ?
pPAFAH FP inh: 2; NR3A LBD binder: 35*; UCH37 DUB inh: 0

What do the screens show for `COc1ccc(-n2nnnc2SCC(N)=O)cc1`?
PAFAH1B3 inh: 1; PAFAH2 FP inh: -1; pPAFAH FP inh: 6; PAFAH1B2 inh: 2; NR3A LBD binder: 1; UCH37 DUB inh: 3

How did COc1ccc(Cl)cc1NC(=O)CC1CCCC1 do in these assays?
PAFAH1B3 inh: 1; PAFAH2 FP inh: 6; pPAFAH FP inh: -2; PAFAH1B2 inh: 4; NR3A LBD binder: 1; UCH37 DUB inh: 2

What do the screens show for `O=C1/C(=C/c2cccc([N+](=O)[O-])c2)CCc2ccccc21`?
PAFAH1B3 inh: 3; PAFAH2 FP inh: 5; pPAFAH FP inh: 5; PAFAH1B2 inh: -1; NR3A LBD binder: 11*; UCH37 DUB inh: 1

How did CC1CN(C)C(C)CC1=NOc1ccc([N+](=O)[O-])cc1 (centres undefined) do in these assays?
UCH37 DUB inh: 4

How did Cc1cc(NS(=O)(=O)c2ccc(NC(=O)C(C)Oc3cc(C)c(Cl)c(C)c3)cc2)no1 (centres undefined) do in these assays?
PAFAH1B3 inh: 6; PAFAH2 FP inh: -10; pPAFAH FP inh: 8; PAFAH1B2 inh: 1; NR3A LBD binder: -4; UCH37 DUB inh: 3

Results for CN(C(=O)COC(=O)c1cccnc1Cl)C1CCCCC1 ?
PAFAH1B3 inh: 3; PAFAH2 FP inh: 16; pPAFAH FP inh: 4; PAFAH1B2 inh: 4; NR3A LBD binder: 0; UCH37 DUB inh: -1

Results for O=C(Nc1ccc(-c2noc(COc3ccccc3Cl)n2)cc1)c1ccco1 ?
PAFAH1B3 inh: -6; PAFAH2 FP inh: -8; pPAFAH FP inh: -19; PAFAH1B2 inh: -7; NR3A LBD binder: 13*; UCH37 DUB inh: -1

Results for CC(CC(=O)Nc1cccc(Cl)c1Cl)=NNC(=O)c1ccccc1N ?
UCH37 DUB inh: -169

What do the screens show for `CC1CCCC(C)N1C(=O)CSc1nc(N)c(-c2ccccc2)c(=O)[nH]1` (centres undefined)?
PAFAH1B3 inh: 5; PAFAH2 FP inh: 0; pPAFAH FP inh: 2; PAFAH1B2 inh: 25*; NR3A LBD binder: -15; UCH37 DUB inh: 2

How did Cc1ccc(C=NNC(=O)COc2ccc(Cl)c(C)c2)o1 do in these assays?
UCH37 DUB inh: 7

How did CCOC(=O)C(C)N1C(=O)S/C(=C\c2ccc(-c3ccccc3C(=O)O)o2)C1=O (centres undefined) do in these assays?
PAFAH1B3 inh: 0; PAFAH2 FP inh: 5; pPAFAH FP inh: 28*; PAFAH1B2 inh: -6; NR3A LBD binder: 3; UCH37 DUB inh: -3

What do the screens show for `Cc1c(C=NN=C2CCC3C4CCc5cc(O)ccc5C4CCC23C)cnn1C` (centres undefined)?
UCH37 DUB inh: 2
